{"source": "paper PMC4955407", "about": "(Journal of medicinal chemistry, 2015)", "molecules": {"B1": {"name": "E-box SPR oligonucleotide (dsDNA)", "DNA 1": "TGAAGCAGACCACGTGGTCGTCTTCA", "DNA 2": "TGAAGACGACCACGTGGTCTGCTTCA"}}, "key": {"[1]": {"test_system": "HL60 promyelocytic leukemia cells", "assay": "Cell cycle analysis, propidium iodide", "assay_type": "cell-based, human", "settings": "HL60, 24 h"}, "[2]": {"target": "c-Myc–Max heterodimers in HL60 cells (Homo sapiens, UniProt P01106)", "sequence (P01106 whole entry, one chain of several)": "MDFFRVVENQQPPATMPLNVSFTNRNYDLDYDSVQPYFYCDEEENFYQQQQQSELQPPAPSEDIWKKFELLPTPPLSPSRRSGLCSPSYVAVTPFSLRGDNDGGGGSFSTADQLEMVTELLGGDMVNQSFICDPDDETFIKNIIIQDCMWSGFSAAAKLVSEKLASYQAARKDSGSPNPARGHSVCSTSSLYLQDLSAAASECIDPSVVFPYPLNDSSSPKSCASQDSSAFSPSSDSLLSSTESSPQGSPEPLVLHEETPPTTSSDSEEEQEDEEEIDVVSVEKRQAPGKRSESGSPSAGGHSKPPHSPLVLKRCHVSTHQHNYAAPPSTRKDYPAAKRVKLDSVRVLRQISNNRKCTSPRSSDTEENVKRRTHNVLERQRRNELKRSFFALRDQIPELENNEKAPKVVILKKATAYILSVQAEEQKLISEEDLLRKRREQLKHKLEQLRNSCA", "assay": "c-Myc–Max co-immunoprecipitation", "assay_type": "cell-based", "settings": "HL60, 6 h", "in_short": "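About 5 × 10^6 HL60 cells were exposed to test compound or DMSO vehicle for 6 h. Cells were pelleted at 500 × g, washed in ice-cold PBS and lysed in IP buffer, keeping an input aliquot. Max was immunoprecipitated, and precipitates were washed three times. They were run on 10% SDS-PAGE and immunoblotted with anti-Myc monoclonal 9E10 (1:1000).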"}, "U266": {"test_system": "U266", "settings": "read-out: Growth inhibition IC50, U266; U266 myeloma, expresses L-Myc; cited from earlier work"}, "c-Myc–Max(S)/DNA complex": {"target": "c-Myc–Max(S)/DNA complex (Homo sapiens, UniProt P01106)", "assay": "EMSA, disruption of c-Myc–Max", "assay_type": "biochemical", "settings": "100 µM compound, n = 1", "in_short": "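His6-tagged proteins were expressed in E. coli BL21DE3(pLysS) with IPTG induction and purified on Ni-NTA under 8 M urea. The tag was removed with TEV protease, giving >95% purity. Each protein at 30 nM was mixed with 30 nM HEX-labelled double-stranded oligonucleotide carrying a c-Myc binding site. Complexes were resolved by gel shift.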"}, "Solubility": {"assay": "Solubility", "assay_type": "physicochemical"}, "[3]": {"settings": "metabolism of the nitro group; cited from earlier work"}, "[4]": {"test_system": "H460 large cell lung cancer cells", "assay": "Neutral lipid quantification, BODIPY-459/503", "assay_type": "cell-based", "settings": "H460, 48 h", "in_short": "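Sub-confluent H460 cells were treated with test compound for 48 h, then washed, trypsinised and resuspended in PBS. […] was added in PBS at 50 µg/ml, and cells were stained for 30 min at ambient temperature. After three PBS washes, cells were analysed by flow cytometry. Mean fluorescence was expressed as a ratio to untreated controls stained in parallel, from biological triplicates.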"}, "[5]": {"test_system": "NF-κB reporter in HeLa cells", "assay": "Luciferase reporter, NF-κB binding sites", "assay_type": "cell-based", "settings": "6 h"}, "[6]": {"test_system": "c-Myc-dependent reporter (wt-Myc) in HeLa cells", "assay": "Luciferase reporter, c-Myc binding sites", "assay_type": "cell-based", "settings": "6 h"}, "c-Myc–Max(S) heterodimer": {"target": "c-Myc–Max(S) heterodimer (Homo sapiens, UniProt P01106)", "assay": "SPR, c-Myc–Max", "assay_type": "binding"}, "Max(L)": {"target": "Max(L) (Homo sapiens, UniProt P61244 1-160)", "assay": "SPR"}, "[7]": {"target": "c-Myc bHLH-ZIP domain;Max(S) (Homo sapiens;Homo sapiens, UniProt P01106-1;P61244-2 353-437;1-151, |)", "assay": "SPR"}}}
{"molecule": "CCc1ccc(/C=C2\\SC(=S)NC2=O)cc1", "note": "[10058-F4, reference compound]", "values": [{"measurement": "Cell cycle arrest", "setting": "[1]", "result": "promoted a G0/G1 arrest"}, {"measurement": "c-Myc–Max association by co-IP", "setting": "[2]", "result": "abrogated c-Myc’s association with Max"}, {"measurement": "IC50", "setting": "U266", "result": "~100", "unit": "µM"}]}
{"molecule": "CC(C)COc1cc(C(=O)O)ccc1NC(=O)c1ccc([N+](=O)[O-])c(OCc2ccccc2)c1", "note": "[4ca, 3-Isobutoxy-4-(3-benzyloxy-4-nitrobenzamido)benzoic acid]", "values": [{"measurement": "EMSA screening, disruption of c-Myc–Max(S)/DNA binding", "setting": "c-Myc–Max(S)/DNA complex", "result": "complete disruption"}]}
{"molecule": "Methyl 3-benzyloxy-4-(3-isobutoxy-4-nitrobenzamido)benzoate [14ca]", "values": [{"measurement": "EMSA screening, disruption of c-Myc–Max(S)/DNA binding", "setting": "c-Myc–Max(S)/DNA complex", "result": "modest inhibitory activities"}]}
{"molecule": "COC(=O)c1ccc(NC(=O)c2ccc([N+](=O)[O-])c(OC(C)C)c2)c(OCC(C)C)c1", "note": "[14ba, Methyl 3-isobutoxy-4-(3-isopropoxy-4-nitrobenzamido)benzoate]", "values": [{"measurement": "Solubility", "setting": "Solubility", "result": "poor solubilities"}, {"measurement": "EMSA screening, disruption of c-Myc–Max(S)/DNA binding", "setting": "c-Myc–Max(S)/DNA complex", "result": "modest inhibitory activities"}]}
{"molecule": "CC(C)COc1cc(C(=O)O)ccc1NC(=O)c1ccc([N+](=O)[O-])c(OCC(C)C)c1", "note": "[4aa, 3-Isobutoxy-4-(3-isobutoxy-4-nitrobenzamido)benzoic acid]", "values": [{"measurement": "EMSA screening, disruption of c-Myc–Max(S)/DNA binding", "setting": "c-Myc–Max(S)/DNA complex", "result": "potent activity"}]}
{"molecule": "O=[N+]([O-])c1ccc(Nc2ccccc2-c2ccccc2)c2nonc12", "note": "[compound 2, reference compound]", "values": [{"measurement": "Half-life", "setting": "[3]", "result": "short half-life"}, {"measurement": "Neutral lipid accumulation", "setting": "[4]", "result": "increase in neutral lipid stores"}, {"measurement": "Luciferase activity, NF-kB vector", "setting": "[5]", "result": "no inhibition of luciferase was observed"}, {"measurement": "Luciferase activity, wt-c-Myc vector", "setting": "[6]", "result": "dose-dependent inhibition of luciferase"}]}
{"molecule": "CC(C)COc1nc(C(=O)O)ccc1NC(=O)c1ccc([N+](=O)[O-])c(OCC(C)C)n1", "note": "[compound 16, 6-Isobutoxy-5-(6-isobutoxy-5-nitropicolinamido)picolinic acid]", "values": [{"measurement": "EMSA screening, disruption of c-Myc–Max(S)/DNA binding", "setting": "c-Myc–Max(S)/DNA complex", "result": "complete disruption"}]}
{"molecule": "CC(C)COc1cc(C(=O)O)ccc1NC(=O)c1ccc([N+](=O)[O-])c(OCC(C)C)n1", "note": "[compound 15, 3-Isobutoxy-4-(6-isobutoxy-5-nitropicolinamido)benzoic acid]", "values": [{"measurement": "EMSA screening, disruption of c-Myc–Max(S)/DNA binding", "setting": "c-Myc–Max(S)/DNA complex", "result": "complete disruption"}]}
{"molecule": "CC(C)COc1cc(C(=O)O)ccc1NC(=O)c1ccc([N+](=O)[O-])c(OCc2cccc3ccccc23)c1", "note": "[4da, 3-Isobutoxy-4-(3-(naphthalen-1-ylmethoxy)-4-nitrobenzamido)benzoic acid]", "values": [{"measurement": "Cell cycle arrest", "setting": "[1]", "result": "promoted a G0/G1 arrest"}, {"measurement": "Kd", "setting": "c-Myc–Max(S) heterodimer", "result": "~10", "unit": "µM"}, {"measurement": "Kd by SPR, pre-formed heterodimers", "setting": "c-Myc–Max(S) heterodimer; c-Myc–Max(S) heterodimers pre-formed before addition of compound (Figure 4E)", "result": "somewhat higher Kd"}, {"measurement": "Neutral lipid accumulation", "setting": "[4]", "result": "increase in neutral lipid stores"}, {"measurement": "c-Myc–Max association by co-IP", "setting": "[2]", "result": "remain largely intact"}, {"measurement": "Luciferase activity, NF-kB vector", "setting": "[5]", "result": "no inhibition of luciferase was observed"}, {"measurement": "EMSA screening, disruption of c-Myc–Max(S)/DNA binding", "setting": "c-Myc–Max(S)/DNA complex", "result": "potent activity"}, {"measurement": "Luciferase activity, wt-c-Myc vector", "setting": "[6]", "result": "dose-dependent inhibition of luciferase"}]}
{"molecule": "CCOC(=O)C(=O)Nc1ccc(C(=O)Nc2ccc(C(=O)O)cc2OCC(C)C)cc1OCC(C)C", "note": "[compound 21, 4-(4-(2-Ethoxy-2-oxoacetamido)-3-isobutoxybenzamido)-3-isobutoxybenzoic acid]", "values": [{"measurement": "EMSA screening, disruption of c-Myc–Max(S)/DNA binding", "setting": "c-Myc–Max(S)/DNA complex", "result": "complete disruption"}]}
{"molecule": "B1", "values": [{"measurement": "binding result", "setting": "Max(L)", "result": "binds"}, {"measurement": "binding result", "setting": "[7]", "result": "binds"}]}
